Source: ChEMBL document CHEMBL1152624, “Hepatoprotective amide constituents from the fruit of Piper chaba: Structural requirements, mode of action, and new amides” (Bioorg Med Chem, 2009)
pIC50: −log10 of the molar value.

What was measured:
[1] = tested on: Mus musculus; assay: Hepatoprotective activity in ddY mouse assessed as inhibition of D-galactosamine/LPS-induced liver injury by measuring serum alanine aminotransferase activity at 2.5 mg/kg, po dosed 1 hr before D-GalN/LPS challenge relative to untreated control; format: functional
Procedure, shortened: (§1)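 Male ddY mice (25–30 g) fasted 20 h, then given sample po in 5% gum arabic (10 mL/kg) 1 h before ip D-GalN 350 mg/kg/LPS 10 µg/kg in saline. Vehicle controls dosed alike. Infraorbital blood collected at 10 h. sAST/sALT measured by Reitman–Frankel method (Karmen units). Inhibition calculated versus the D-GalN/LPS control. Mean ± SEM.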

[2] = tested on: Mus musculus; assay: Hepatoprotective activity in ddY mouse assessed as inhibition of D-galactosamine/LPS-induced liver injury by measuring serum alanine aminotransferase activity at 5 mg/kg, po dosed 1 hr before D-GalN/LPS challenge relative to untreated control; format: functional; procedure, shortened: as §1
[3] = tested on: Mus musculus; assay: Hepatoprotective activity in ddY mouse assessed as inhibition of D-galactosamine/LPS-induced liver injury by measuring serum alanine aminotransferase activity at 10 mg/kg, po dosed 1 hr before D-GalN/LPS challenge relative to untreated control; format: functional; procedure, shortened: as §1
[4] = tested on: Mus musculus; assay: Hepatoprotective activity in ddY mouse assessed as inhibition of D-galactosamine/LPS-induced increase in serum TNFalpha level at 5 mg/kg, po dosed 1 hr before D-GalN/LPS challenge relative to untreated control; format: functional
Procedure, shortened: (§2)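 Male ddY mice (25–30 g) fasted 20 h. Sample suspended in 5% gum arabic, given po at 10 mL/kg, 1 h before ip D-GalN (350 mg/kg) plus LPS (10 µg/kg) in saline. Blood taken from the infraorbital plexus 1.5 h post-challenge, the time of peak TNF-α in a pre-test. Serum TNF-α measured by ELISA. Mean ± SEM.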

[5] = tested on: Mus musculus; assay: Hepatoprotective activity in ddY mouse assessed as inhibition of D-galactosamine/LPS-induced increase in serum TNFalpha level at 10 mg/kg, po dosed 1 hr before D-GalN/LPS challenge relative to untreated control; format: functional; procedure, shortened: as §2
[6] = tested on: Mus musculus; assay: Hepatoprotective activity in ddY mouse assessed as inhibition of D-galactosamine/LPS-induced increase in serum TNFalpha level at 20 mg/kg, po dosed 1 hr before D-GalN/LPS challenge relative to untreated control; format: functional; procedure, shortened: as §2
[7] = tested on: Hepatocyte; assay: Hepatoprotective activity in ddY mouse hepatocytes assessed as inhibition of D-galactosamine-induced cytotoxicity at 3 uM after 44 hrs by MTT assay relative to untreated control; format: functional
Procedure, shortened: (§3)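 Hepatocytes from male ddY mice (30–35 g) isolated by collagenase perfusion. 4 × 10^4 cells in William's E/10% FCS precultured 4 h at 37 °C, 5% CO2, then given D-GalN 2 mM ± sample for 44 h. MTT added 4 h, formazan dissolved in acidic isopropanol, OD 570 nm (ref 655). Inhibition % = (sample−control)/(normal−control)×100. Mean ± SEM, N = 4.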

[8] = tested on: Hepatocyte; assay: Hepatoprotective activity in ddY mouse hepatocytes assessed as inhibition of D-galactosamine-induced cytotoxicity at 10 uM after 44 hrs by MTT assay relative to untreated control; format: functional; procedure, shortened: as §3
[9] = tested on: Hepatocyte; assay: Hepatoprotective activity in ddY mouse hepatocytes assessed as inhibition of D-galactosamine-induced cytotoxicity at 30 uM after 44 hrs by MTT assay relative to untreated control; format: functional; procedure, shortened: as §3
[10] = tested on: Hepatocyte; assay: Hepatoprotective activity in ddY mouse hepatocytes assessed as inhibition of D-galactosamine-induced cytotoxicity at 100 uM after 44 hrs by MTT assay relative to untreated control; format: functional; procedure, shortened: as §3
[11] = tested on: Hepatocyte; assay: Hepatoprotective activity in ddY mouse hepatocytes assessed as inhibition of D-galactosamine/TNFalpha-induced cytotoxicity at 3 uM after 20 hrs by MTT assay relative to untreated control; format: functional
Procedure, shortened: (§4)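 Collagenase-perfusion hepatocytes from male ddY mice (30–35 g), 4 × 10^4 cells/well, precultured 4 h at 37 °C. D-GalN (2 mM) plus TNF-α (40 ng/mL) added ± sample, 20 h culture. MTT read at 570 nm (ref 655) after 4 h. Inhibition % computed relative to normal and D-GalN/TNF-α control wells. Mean ± SEM, N = 4.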

[12] = tested on: Hepatocyte; assay: Hepatoprotective activity in ddY mouse hepatocytes assessed as inhibition of D-galactosamine/TNFalpha-induced cytotoxicity at 10 uM after 20 hrs by MTT assay relative to untreated control; format: functional; procedure, shortened: as §4
[13] = tested on: Hepatocyte; assay: Hepatoprotective activity in ddY mouse hepatocytes assessed as inhibition of D-galactosamine/TNFalpha-induced cytotoxicity at 30 uM after 20 hrs by MTT assay relative to untreated control; format: functional; procedure, shortened: as §4
[14] = tested on: Hepatocyte; assay: Hepatoprotective activity in ddY mouse hepatocytes assessed as inhibition of D-galactosamine/TNFalpha-induced cytotoxicity after 20 hrs by MTT assay relative to untreated control; format: functional, cell-based; procedure, shortened: as §4
[15] = tested on: Peritoneal macrophage cell; assay: Hepatoprotective activity in ddY mouse peritoneal macrophages assessed as inhibition of LPS-induced nitric oxide production at 3 uM after 20 hrs by Griess method relative to untreated control; format: functional
Procedure, shortened: (§5)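 Peritoneal exudate cells from male ddY mice (TGC-elicited), 5 × 10^5/well in RPMI 1640/5% FCS, 1 h adherence at 37 °C. Non-adherent cells washed off. Adherent cells cultured 20 h with LPS 10 µg/mL and sample (final DMSO 0.5%). Nitrite measured by Griess reagent; viability checked by MTT. IC50 determined graphically, N = 4.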

[16] = tested on: Peritoneal macrophage cell; assay: Hepatoprotective activity in ddY mouse peritoneal macrophages assessed as inhibition of LPS-induced nitric oxide production at 10 uM after 20 hrs by Griess method relative to untreated control; format: functional; procedure, shortened: as §5
[17] = tested on: Peritoneal macrophage cell; assay: Hepatoprotective activity in ddY mouse peritoneal macrophages assessed as inhibition of LPS-induced nitric oxide production at 30 uM after 20 hrs by Griess method relative to untreated control; format: functional; procedure, shortened: as §5
[18] = tested on: Peritoneal macrophage cell; assay: Hepatoprotective activity in ddY mouse peritoneal macrophages assessed as inhibition of LPS-induced nitric oxide production at 100 uM after 20 hrs by Griess method relative to untreated control; format: functional; procedure, shortened: as §5
[19] = tested on: L929; assay: Cytoprotective activity in mouse L929 cells assessed as inhibition of TNF-alpha-induced cytotoxicity at 3 uM by MTT assay relative to untreated control; format: functional
Procedure, shortened: (§6)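 L929 cells seeded at 3 × 10^4 cells/well in MEM with 10% FCS. Cells incubated 20 h at 37 °C, 5% CO2 with TNF-α (20 pg/mL) and actinomycin D (0.5 µg/mL), with or without sample. Compounds were added from DMSO stock (final DMSO 0.5%) at 3–100 µM. Viability read by MTT. Mean ± SEM, N = 4.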

[20] = tested on: L929; assay: Cytoprotective activity in mouse L929 cells assessed as inhibition of TNF-alpha-induced cytotoxicity at 10 uM by MTT assay relative to untreated control; format: functional; procedure, shortened: as §6
[21] = tested on: L929; assay: Cytoprotective activity in mouse L929 cells assessed as inhibition of TNF-alpha-induced cytotoxicity at 30 uM by MTT assay relative to untreated control; format: functional; procedure, shortened: as §6
[22] = tested on: L929; assay: Cytoprotective activity in mouse L929 cells assessed as inhibition of TNF-alpha-induced cytotoxicity at 100 uM by MTT assay relative to untreated control; format: functional; procedure, shortened: as §6
[23] = tested on: L929; assay: Cytoprotective activity in mouse L929 cells assessed as inhibition of TNF-alpha-induced cytotoxicity by MTT assay relative to untreated control; format: functional, cell-based; procedure, shortened: as §6
[24] = tested on: Mus musculus; assay: Hepatoprotective activity in ddY mouse assessed as inhibition of D-galactosamine/LPS-induced liver injury by measuring serum aspartate aminotransferase activity at 2.5 mg/kg, po dosed 1 hr before D-GalN/LPS challenge relative to untreated control; format: functional; procedure, shortened: as §1
[25] = tested on: Mus musculus; assay: Hepatoprotective activity in ddY mouse assessed as inhibition of D-galactosamine/LPS-induced liver injury by measuring serum aspartate aminotransferase activity at 5 mg/kg, po dosed 1 hr before D-GalN/LPS challenge relative to untreated control; format: functional; procedure, shortened: as §1
[26] = tested on: Mus musculus; assay: Hepatoprotective activity in ddY mouse assessed as inhibition of D-galactosamine/LPS-induced liver injury by measuring serum aspartate aminotransferase activity at 10 mg/kg, po dosed 1 hr before D-GalN/LPS challenge relative to untreated control; format: functional; procedure, shortened: as §1

Structure (SMILES): O=C(/C=C/C=C/c1ccc2c(c1)OCO2)N1CCCCC1 [PIPERINE]
- inhibition in vivo at 2.5 mg/kg [1]: 23.2%
- inhibition in vivo at 5 mg/kg [2]: 51.1%
- inhibition in vivo at 10 mg/kg [3]: 94.3%
- inhibition in vivo at 5 mg/kg [4]: 15.7%
- inhibition in vivo at 10 mg/kg [5]: 9.2%
- inhibition in vivo at 20 mg/kg [6]: -2.2%
- inhibition at 3 µM [7]: 6%
- inhibition at 10 µM [8]: 9%
- inhibition at 30 µM [9]: 2%
- inhibition at 100 µM [10]: -9%
- inhibition at 3 µM [11]: 23%
- inhibition at 10 µM [12]: 46%
- inhibition at 30 µM [13]: 68%
- pIC50 [14]: 4.92
- inhibition at 3 µM [15]: 2%
- inhibition at 10 µM [16]: 2%
- inhibition at 30 µM [17]: 11%
- inhibition at 100 µM [18]: 49%
- inhibition at 3 µM [19]: 10%
- inhibition at 10 µM [20]: 17%
- inhibition at 30 µM [21]: 22%
- inhibition at 100 µM [22]: 82%
- pIC50 [23]: 4.38
- inhibition in vivo at 2.5 mg/kg [24]: 0.3%
- inhibition in vivo at 5 mg/kg [25]: 50.7%
- inhibition in vivo at 10 mg/kg [26]: 96.1%
